Columns and labels:
[1] = Compound was tested for plasma clearance in rat; assay type: ADME, organism-based
[2] = Bioavailability in dog; assay type: ADME, organism-based, Canis lupus familiaris; conditions: in vivo
[3] = Compound was tested for its half life in dog; assay type: ADME, organism-based, Canis lupus familiaris; conditions: in vivo
[4] = Compound was tested for plasma clearance in dog; assay type: ADME, organism-based, Canis lupus familiaris
[5] = molecular target: T1, Oxytocin receptor (Homo sapiens, UniProt P30559); assay: Displacement of 3[H]oxytocin from human oxytocin receptor
T1 sequence (P30559 whole entry): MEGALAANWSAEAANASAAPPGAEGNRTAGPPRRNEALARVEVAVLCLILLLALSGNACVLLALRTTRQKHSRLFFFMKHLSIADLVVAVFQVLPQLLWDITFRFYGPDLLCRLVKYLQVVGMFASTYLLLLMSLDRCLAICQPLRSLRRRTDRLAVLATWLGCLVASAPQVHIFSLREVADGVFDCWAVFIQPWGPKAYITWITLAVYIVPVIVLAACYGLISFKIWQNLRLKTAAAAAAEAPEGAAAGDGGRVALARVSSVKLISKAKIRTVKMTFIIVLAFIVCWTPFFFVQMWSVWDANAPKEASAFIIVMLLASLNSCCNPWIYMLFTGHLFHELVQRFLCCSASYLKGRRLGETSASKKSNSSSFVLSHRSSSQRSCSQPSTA

[6] = Compound was tested for its half life in rat; assay type: ADME, organism-based; conditions: in vivo
[7] = Bioavailability in rat; assay type: ADME, organism-based; conditions: in vivo
[8] = molecular target: T2, Oxytocin receptor (Homo sapiens) (UniProt P30559); assay: Tested for ratio of displacement of 3H oxytocin from human OT in presence and absence of 50 mg/mL human serum albumin
T2 sequence (whole entry): T1 sequence (P30559 whole entry)
In short: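 Displacement of [3H]oxytocin from human OT receptor, with IC50 measured with and without 50 mg/mL human serum albumin. The radioligand was made up in buffer containing 100 mg/mL HSA, a pre-dilution level. The value is the ratio of the IC50 with HSA to the IC50 without HSA.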

[9] = Tested for plasma clearance in dog; assay type: ADME, organism-based, Canis lupus familiaris
[10] = Compound was tested for lipophilicity; assay type: physicochemical; conditions: octanol/water
[11] = molecular target: Albumin (Homo sapiens, UniProt P02768); assay: Compound was tested for Serum albumin binding
Albumin, sequence (P02768 whole entry): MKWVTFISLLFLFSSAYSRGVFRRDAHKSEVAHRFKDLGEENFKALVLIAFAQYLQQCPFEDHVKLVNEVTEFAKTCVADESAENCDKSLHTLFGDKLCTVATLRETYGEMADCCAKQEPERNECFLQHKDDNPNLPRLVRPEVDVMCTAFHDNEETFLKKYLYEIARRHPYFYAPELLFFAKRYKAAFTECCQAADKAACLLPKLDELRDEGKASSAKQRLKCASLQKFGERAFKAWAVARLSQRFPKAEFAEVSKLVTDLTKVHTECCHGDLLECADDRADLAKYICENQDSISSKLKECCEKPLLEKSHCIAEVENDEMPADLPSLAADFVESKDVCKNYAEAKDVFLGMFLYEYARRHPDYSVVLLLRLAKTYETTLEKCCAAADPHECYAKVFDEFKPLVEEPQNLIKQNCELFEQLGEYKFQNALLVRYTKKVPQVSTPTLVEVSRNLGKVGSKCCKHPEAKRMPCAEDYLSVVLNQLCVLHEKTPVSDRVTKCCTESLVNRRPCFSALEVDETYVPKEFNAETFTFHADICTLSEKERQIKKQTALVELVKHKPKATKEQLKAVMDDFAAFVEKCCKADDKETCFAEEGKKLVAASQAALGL

[12] = species: Rattus norvegicus; assay: Serum concentration for 50% inhibition of uterine contractility response to oxytocin in rat; assay type: functional, organism-based
In short: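 Adult female AHA rats pre-treated 18 h with diethylstilboestrol (250 µg/kg ip, corn oil), anaesthetised with pentobarbitone (60 mg/kg ip); uterine tension ~2 g. OT 0.3 µg/kg iv given 3–180 min after a single iv bolus of antagonist (DMSO/PEG200/water 20:50:30). Response = 10-min area under the contraction–time curve. Plasma drug measured by mass spectrometry in serial blood samples.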

[13] = molecular target: T3, Oxytocin receptor (Rattus norvegicus, UniProt P70536); assay: Compound was tested for displacement of 3[H] oxytocin from rat OT receptor (in vitro)
T3 sequence (P70536 whole entry): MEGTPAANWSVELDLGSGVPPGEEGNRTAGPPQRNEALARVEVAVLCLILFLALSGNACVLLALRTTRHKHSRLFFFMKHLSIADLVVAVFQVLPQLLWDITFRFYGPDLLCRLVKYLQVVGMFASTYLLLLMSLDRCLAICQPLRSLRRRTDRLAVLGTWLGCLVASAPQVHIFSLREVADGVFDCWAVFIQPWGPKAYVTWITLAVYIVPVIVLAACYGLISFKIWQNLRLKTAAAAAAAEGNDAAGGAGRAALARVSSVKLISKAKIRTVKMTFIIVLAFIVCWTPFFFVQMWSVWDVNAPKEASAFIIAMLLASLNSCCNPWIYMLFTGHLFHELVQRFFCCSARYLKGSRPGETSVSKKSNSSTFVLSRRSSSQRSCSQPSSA
In short: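 Myometrium from rats that littered within 2 h, homogenised in sucrose buffer; membrane fraction pelleted at 48,000g, 4 °C. Filtration binding with [3H]oxytocin at 1 nM in 50 mM HEPES, 10 mM MgCl2, pH 7.4, plus competing ligand. Incubation 1 h at room temperature, then GF/C filtration, ice-cold buffer washes, scintillation counting of bound label.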

[14] = molecular target: Vasopressin V1a receptor (Homo sapiens, UniProt P37288); assay: Compound was tested for its ability to displace vasopressin from human Vasopressin V1a receptor
Vasopressin V1a receptor, sequence (P37288 whole entry): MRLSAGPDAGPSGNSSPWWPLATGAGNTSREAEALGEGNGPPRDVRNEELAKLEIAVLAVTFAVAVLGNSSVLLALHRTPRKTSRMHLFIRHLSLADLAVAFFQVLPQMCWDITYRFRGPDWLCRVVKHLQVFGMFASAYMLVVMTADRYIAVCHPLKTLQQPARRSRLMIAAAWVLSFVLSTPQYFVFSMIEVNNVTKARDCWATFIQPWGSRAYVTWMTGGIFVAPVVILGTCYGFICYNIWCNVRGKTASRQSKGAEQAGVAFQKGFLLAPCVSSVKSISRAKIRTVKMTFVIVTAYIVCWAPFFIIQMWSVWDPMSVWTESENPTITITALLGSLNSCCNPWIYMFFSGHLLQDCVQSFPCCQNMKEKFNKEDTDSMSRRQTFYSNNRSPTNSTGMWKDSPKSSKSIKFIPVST

[15] = Tested for lipophilicity; assay type: physicochemical; conditions: octanol/water
[16] = Tested for the pharmacokinetic parameter in rat and expressed as area under curve; assay type: ADME, organism-based; set-up: concentration or dose not given beside the values; conditions: in vivo
[17] = Clearance in rat; assay type: ADME, organism-based; conditions: in vivo
[18] = Compound was tested for its lipophilicity; assay type: physicochemical; conditions: octanol/water
[19] = Compound was tested for half life in dog; assay type: ADME, organism-based, Canis lupus familiaris; conditions: in vivo

| SMILES | clearance [1] [mL/min/kg] | half-life [3] [h] | Ki [5] [nM] | half-life [6] [h] | bioavailability [7] [%] | Binding [11] [%] | also measured |
| --- | --- | --- | --- | --- | --- | --- | --- |
| O=C(Cn1ccc(N2CCOCC2)nc1=O)NCc1cc2cc(C(=O)N3CCC(N4C(=O)OCc5ccccc54)CC3)ccc2o1 | 17 | 1.2 | 0.501 | 0.8 | < 1 |  | bioavailability [2]: 2%; clearance [4]: 11 mL/min/kg |
| Cn1ncc2c(=O)n(CC(=O)NCc3cc4cc(C(=O)N5CCC(N6C(=O)OCc7ccccc76)CC5)ccc4o3)cnc21 |  | 1 | 1.26 |  |  |  | bioavailability [2]: 36%; clearance [4]: 11 mL/min/kg |
| O=C(Cn1cc(C(F)(F)F)ccc1=O)NCc1cc2cc(C(=O)N3CCC(N4C(=O)OCc5ccccc54)CC3)c(F)cc2o1 | 21 |  | 7.94 | 1.3 | 15 |  |  |
| O=C(Cn1cc(C(F)(F)F)ccc1=O)NCc1cc2cc(C(=O)N3CCC(N4C(=O)OCc5ccccc54)CC3)ccc2o1 | 10 | 1.5 | 2 | 1 | 16 | 96.2 | HSA shift [8]: 46; bioavailability [2]: 51%; clearance [9]: 8 mL/min/kg; logD [10]: 2.16; IC50 [12]: 20 nM; IC50 [13]: 3040 nM; Ki [14]: 1260 nM |
| O=C(Cn1cnc(C(F)(F)F)cc1=O)NCc1cc2cc(C(=O)N3CCC(N4C(=O)OCc5ccccc54)CC3)ccc2o1 | 20 | 1.6 | 3.98 | 0.8 | 14 |  | bioavailability [2]: 34%; clearance [4]: 6 mL/min/kg; Ki [14]: 3980 nM |
| O=C(Cn1cc(C(F)(F)F)ccc1=O)NCc1cc2ccc(C(=O)N3CCC(N4C(=O)OCc5ccccc54)CC3)cc2o1 |  |  | 100 |  |  |  |  |
| O=C(Cn1cc(C(F)(F)F)ccc1=O)NCc1cc2cc(C(=O)N3CCC(N4C(=O)CCc5ccccc54)CC3)ccc2o1 | 13 |  | 25.1 | 1.1 | 44 |  |  |
| O=C(Cn1cc(C(F)(F)F)ccc1=O)NCc1cc2cc(C(=O)N3CCC(N4C(=O)OCc5ccccc54)CC3)cnc2o1 | 26 |  | 3.16 | 0.6 | 2 | 86.2 | HSA shift [8]: 19; logD [15]: 1.85; IC50 [12]: 20 nM; IC50 [13]: 744 nM |
| O=C(Cn1ccc2ccccc2c1=O)NCc1cc2cc(C(=O)N3CCC(N4C(=O)OCc5ccccc54)CC3)ccc2o1 | 10 | 1.1 | 6.31 | 0.8 | 17 |  | clearance [4]: 6 mL/min/kg |
| O=C(Cn1ccc(-c2ccccc2)nc1=O)NCc1cc2cc(C(=O)N3CCC(N4C(=O)OCc5ccccc54)CC3)ccc2o1 |  | 1.3 | 1 |  |  |  | clearance [4]: 9 mL/min/kg |
| O=C(Cn1cc(C(F)(F)F)ccc1=O)NCc1cc2cc(C(=O)N3CCC(N4C(=O)OCc5cccc(F)c54)CC3)ccc2o1 | 11 |  | 7.94 | 1.2 | 67 |  |  |
| O=C(c1ccc2oc(CN3CCCC[C@H]3Cn3cc(C(F)(F)F)ccc3=O)cc2c1)N1CCC(N2C(=O)OCc3ccccc32)CC1 |  |  | 10 |  |  | 98 | HSA shift [8]: 90 |
| COc1cccn(CC(=O)NCc2cc3cc(C(=O)N4CCC(N5C(=O)OCc6ccccc65)CC4)ccc3o2)c1=O | 22 | 1.1 | 2.51 | 1.2 | 3 |  | bioavailability [2]: 68%; clearance [4]: 19 mL/min/kg; Ki [14]: 1580 nM |
| O=C(Cn1cc(C(F)(F)F)ccc1=O)NCc1nc2ccc(C(=O)N3CCC(N4C(=O)OCc5ccccc54)CC3)cc2s1 |  |  | 10 |  |  |  |  |
| O=C(Cn1ccccc1=O)NCc1cc2cc(C(=O)N3CCC(N4C(=O)OCc5ccccc54)CC3)ccc2o1 |  | 0.5 | 6.31 |  |  |  | clearance [4]: 34 mL/min/kg |
| O=C(c1ccc2oc(-c3cncc(Cn4cc(C(F)(F)F)ccc4=O)c3)cc2c1)N1CCC(N2C(=O)OCc3ccccc32)CC1 | 7 |  | 63.1 | 1.4 | 41 | 96 | HSA shift [8]: 17; AUC [16]: 5400 ng·h/mL |
| O=C(c1ccc2oc(CN3CCC(n4cc(C(F)(F)F)ccc4=O)CC3)cc2c1)N1CCC(N2C(=O)OCc3ccccc32)CC1 |  |  | 794 | 1.7 | 79 | 93 | HSA shift [8]: 4; AUC [16]: 12000 ng·h/mL; clearance [17]: 6 mL/min/kg |
| O=C(Cn1cc(C(F)(F)F)ccc1=O)NCc1cc2cc(C(=O)N3CCC(N4C(=O)OCc5ccc(Cl)cc54)CC3)ccc2o1 | 21 |  | 3.16 | 1 | 35 |  |  |
| O=C(c1ccc2oc(-c3cc(Cn4cc(C(F)(F)F)ccc4=O)ccn3)cc2c1)N1CCC(N2C(=O)OCc3ccccc32)CC1 |  |  | > 3160 |  |  | 96 |  |
| O=C(Cn1cc(C(F)(F)F)ccc1=O)NCc1cc2cc(C(=O)N3CCC(N4C(=O)OCc5cc(F)ccc54)CC3)ccc2o1 | 17 |  | 6.31 | 0.9 | 18 |  |  |
| COc1cc(OC2CCN(C(C)=O)CC2)ccc1C(=O)N1CCC(N2C(=O)OCc3ccccc32)CC1 | 51 | 1.1 | 6.31 | 1.1 | 55 | 83.7 | bioavailability [2]: 29%; logD [18]: 1.66; clearance [4]: 13 mL/min/kg; IC50 [12]: 25 nM; Ki [14]: > 2000 nM |
| O=C(Cn1cc(C(F)(F)F)ccc1=O)NCc1nc2cc(C(=O)N3CCC(N4C(=O)OCc5ccccc54)CC3)ccc2s1 |  |  | 79.4 |  |  |  |  |
| O=C(c1ccc2oc(-c3cccc(Cn4cc(C(F)(F)F)ccc4=O)c3)cc2c1)N1CCC(N2C(=O)OCc3ccccc32)CC1 | 7 |  | 794 | 2.2 | > 45 | 98 | AUC [16]: 5700 ng·h/mL |
| CCOc1ccn(CC(=O)NCc2cc3cc(C(=O)N4CCC(N5C(=O)OCc6ccccc65)CC4)ccc3o2)c(=O)n1 | 35 |  | 2 | 0.8 | 2 |  | bioavailability [2]: 43%; clearance [9]: 12 mL/min/kg; half-life [19]: 1.9 h; Ki [14]: 1580 nM |
| Cn1c(CNC(=O)Cn2cc(C(F)(F)F)ccc2=O)cc2ccc(C(=O)N3CCC(N4C(=O)OCc5ccccc54)CC3)cc21 |  |  | 50.1 |  |  |  |  |
| O=C(Cn1cc(C(F)(F)F)ccc1=O)NCc1cc2cc(C(=O)N3CCC(N4C(=O)OCc5c(F)cccc54)CC3)ccc2o1 |  |  | 100 |  |  |  |  |
| O=C(c1ccc2oc(CN3CCC[C@@H](n4cc(C(F)(F)F)ccc4=O)C3)cc2c1)N1CCC(N2C(=O)OCc3ccccc32)CC1 | 28 |  | 25.1 | 0.6 |  | 96 | HSA shift [8]: 222; bioavailability [2]: 2%; AUC [16]: 150 ng·h/mL |
| O=C(c1ccc2oc(-c3cccc(Cn4cc(C(F)(F)F)ccc4=O)n3)cc2c1)N1CCC(N2C(=O)OCc3ccccc32)CC1 | 12 |  | 10 | 1.2 | 22 | 98 | HSA shift [8]: 87; AUC [16]: 1500 ng·h/mL |
| O=C(Cn1cc(C(F)(F)F)ccc1=O)NCc1cc2cc(C(=O)N3CCC(N4C(=O)OCc5ccc(F)cc54)CC3)ccc2o1 |  |  | 6.31 |  |  |  |  |
